According to ChEMBL document CHEMBL4725355, “Design, Synthesis, and Preclinical Evaluation of 3-Methyl-6-(5-thiophenyl)-1,3-dihydro-imidazo[4,5-b]pyridin-2-ones as Selective GluN2B Negative Allosteric Modulators for the Treatment of Mood Disorders” (J Med Chem, 2020):
In brackets after ≈: the same amount, converted by molar mass.

Experiments:
[1] = Negative allosteric modulation of human GluN1a/GluN2B receptor expressed in CHO cells assessed as inhibition of glutamate and glycine-induced calcium flux preincubated for 5 mins followed by glutamate and glycine addition and measured after 5 mins by calcium 5 dye based FLIPR assay; type: cell-based
Procedure, shortened: (§1)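 Tet-On CHO T-Rex cells expressing hGluN1a with GluN2A, 2B, 2C or 2D, plated at 20,000 cells/well and induced 24 h before the assay in the presence of ketamine. Cells loaded 1 h at room temperature with Calcium 5 dye, pH 7.4 HEPES buffer. Compound added 5 min, then glutamate (~EC80) plus 10 µM glycine for 5 min; FLIPR fluorescence normalized to control wells. Three independent runs in duplicate (two for some).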

[2] = Solubility of compound in phosphate buffer at pH 2 measured after 3 days; type: physicochemical; settings: time 3 day
Procedure, shortened: (§2)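 Solubility in aqueous buffer at pH 2 and pH 7, and in simulated gastric and intestinal fluids.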

[3] = Solubility of compound in phosphate buffer at pH 7 measured after 3 days; type: physicochemical; settings: time 3 day; procedure, shortened: as §2
[4] = Efflux ratio of apparent permeability across basolateral to apical side over apical to basolateral side in MDCK-MDR1 cells at 5 uM measured after 60 mins by LC-MS/MS analysis; type: ADME, cell-based, Canis lupus familiaris; settings: dog
Procedure, shortened: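 MDCK-MDR1 cells, passages 6-30, seeded at 3.4×10^5 cells/cm² and cultured 3 days. Test compound at 5 µM final (1% DMSO) in HBSS, pH 7.4, applied to the donor side. A→B and B→A runs at 37 °C for 60 min, in duplicate, quantified by LC/MS/MS. Efflux ratio taken as B-A/A-B; monolayer integrity checked by lucifer yellow.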

[5] = biological target: Voltage-gated inwardly rectifying potassium channel KCNH2 (Homo sapiens, UniProt Q12809); assay: Inhibition of human ERG expressed in CHO cells measured after 5 mins by Qpatch method; type: cell-based
Procedure, shortened: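 CHO cells stably expressing hERG, whole-cell QPatch. Vehicle applied 5 min, then 0.3, 3.0, 10 and 30 µM in rising order, each concentration applied twice. Current measured after 5 min as the average of 3 voltage pulses; block taken relative to vehicle pretreatment, mean ± SEM.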

[6] = Displacement of 3-[3H] 1-(azetidin-1-yl)-2-[6-(4-fluoro-3-methyl-phenyl)pyrrolo[3,2-b]pyridin-1-yl]ethanone from GluN1a/GluN2B receptor in rat cortex membranes measured after 2 hrs by liquid scintillation counting method; type: cell membranes
Procedure, shortened: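 Rat adult cortex was homogenized in 50 mM Tris pH 7.4, and membranes were washed by centrifugation. Membranes were incubated with the [3H] pyrrolopyridine tracer and test compound for 2 h at room temperature with shaking. Non-specific binding was defined with 10 µM CP-101,606. Bound tracer was separated by filtration on PEI-soaked GF/B filters and counted by liquid scintillation. Ki was obtained from a competition fit using tracer Kd; three independent runs in duplicate.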

[7] = Metabolic stability in human liver microsomes assessed as extraction ratio at 1 uM after 5 to 60 mins in presence of NADPH by LC-MS/MS analysis; type: ADME, Microsome; settings: time 5-60 min, read-out: ERH
Procedure, shortened: (§3)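 Human and rat liver microsomes, run in duplicate; stability reported as microsomal extraction ratio.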

[8] = Metabolic stability in rat liver microsomes assessed as extraction ratio at 1 uM after 5 to 60 mins in presence of NADPH by LC-MS/MS analysis; type: ADME, Microsome; settings: time 5-60 min, read-out: ERH; procedure, shortened: as §3
[9] = Clearance in Sprague-Dawley rat at 0.5 mg/kg, iv using 30% SBE-beta-CD formulation by LC-MS/MS analysis; type: ADME, organism-based; settings: in vivo
Procedure, shortened: (§4)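 Rat IV/PO PK at 0.5 mg/kg IV and 2.5 mg/kg PO, dosed in 30% SBE-β-CD, n=3.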

[10] = Volume of distribution at steady state in Sprague-Dawley rat at 0.5 mg/kg, iv or 2.5 mg/kg, po using 30% SBE-beta-CD formulation by LC-MS/MS analysis; type: ADME, organism-based; settings: in vivo, read-out: Vdss
Procedure, shortened: (§5)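 Rat PK at 0.5 mg/kg i.v. and 2.5 mg/kg p.o., vehicle 30% SBE-β-CD. n=3, values given as mean ± SD.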

[11] = Half life in Sprague-Dawley rat at 0.5 mg/kg, iv or 2.5 mg/kg, po using 30% SBE-beta-CD formulation by LC-MS/MS analysis; type: ADME, organism-based; settings: in vivo
Procedure, shortened: (§6)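 Rats dosed 0.5 mg/kg i.v. and 2.5 mg/kg p.o., n=3 ± SD. Default vehicle is 20% HP-β-CD; one PK set used 1:1 PEG400/water and another 30% SBE-β-CD.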

[12] = Cmax in Sprague-Dawley rat at 0.5 mg/kg, iv or 2.5 mg/kg, po using 30% SBE-beta-CD formulation by LC-MS/MS analysis; type: ADME, organism-based; parameters: dose 2.5 mg/kg; settings: in vivo; procedure, shortened: as §4
[13] = AUC (infinity) in Sprague-Dawley rat at 0.5 mg/kg, iv or 2.5 mg/kg, po using 30% SBE-beta-CD formulation by LC-MS/MS analysis; type: ADME, organism-based; parameters: dose 2.5 mg/kg; settings: in vivo; procedure, shortened: as §4
[14] = Tmax in Sprague-Dawley rat at 0.5 mg/kg, iv or 2.5 mg/kg, po using 30% SBE-beta-CD formulation by LC-MS/MS analysis; type: ADME, organism-based; settings: in vivo; procedure, shortened: as §5
[15] = Oral bioavailability in Sprague-Dawley rat at 2.5 mg/kg using 30% SBE-beta-CD formulation by LC-MS/MS analysis; type: ADME, organism-based; settings: in vivo; procedure, shortened: as §6
[16] = Ex vivo receptor occupancy at GluN2B in Sprague-Dawley rat assessed as 3-[3H] 1-(azetidin-1-yl)-2-[6-(4-fluoro-3-methyl-phenyl)pyrrolo[3,2-b]pyridin-1-yl]-ethanone labelling at 3 mg/kg, po measured after 0.5 hrs by autoradiography; type: functional
Procedure, shortened: (§7)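 Rats dosed orally at 3 mg/kg in 20% HP-β-CD; brains taken at 0.5, 2 and 6 h. Ex vivo autoradiography of brain slices with the ³H pyrrolo[3,2-b]pyridine GluN2B tracer. Labelling expressed relative to matching brain areas of vehicle-treated animals; n=2, ± SEM.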

[17] = Ex vivo receptor occupancy at GluN2B in Sprague-Dawley rat assessed as 3-[3H] 1-(azetidin-1-yl)-2-[6-(4-fluoro-3-methyl-phenyl)pyrrolo[3,2-b]pyridin-1-yl]-ethanone labelling at 3 mg/kg, po measured after 2 hrs by autoradiography; type: functional; procedure, shortened: as §7
[18] = Ex vivo receptor occupancy at GluN2B in Sprague-Dawley rat assessed as 3-[3H] 1-(azetidin-1-yl)-2-[6-(4-fluoro-3-methyl-phenyl)pyrrolo[3,2-b]pyridin-1-yl]-ethanone labelling at 3 mg/kg, po measured after 6 hrs by autoradiography; type: functional; procedure, shortened: as §7
[19] = Cmax in Sprague-Dawley rat brain at 3 mg/kg, po after 2 hrs by LC-MS/MS analysis; type: ADME, organism-based; parameters: route oral, dose 3 mg/kg, time 2 hrs
Procedure, shortened: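 Oral dose of 3 mg/kg in 20% HP-β-CD to rats. Brain concentration was measured alongside ex vivo GluN2B occupancy over a 6 h time course (0.5, 2 and 6 h), n=2.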

[20] = Tmax in Sprague-Dawley rat brain at 3 mg/kg, po by LC-MS/MS analysis; type: ADME, organism-based
Procedure, shortened: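 Rats dosed orally at 3 mg/kg in 20% HP-β-CD. Brain concentrations were measured over a 6 h time course (0.5, 2, 6 h) alongside ex vivo GluN2B occupancy, n=2.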

[21] = Stability of compound in phosphate buffer at pH 2 assessed as drug decomposition measured after 24 h; settings: pH 2, 24 h
[22] = Stability of compound in phosphate buffer at pH 7 assessed as drug decomposition measured after 24 h; settings: pH 7, 24 h
[23] = Protein binding in human plasma at 1 uM after 6 hrs by equilibrium dialysis method; type: ADME, cell-free; settings: read-out: PPB (converted)
[24] = Clearance in Sprague-Dawley rat at 0.5 mg/kg, iv using 20% HP-beta-CD formulation by LC-MS/MS analysis; type: ADME, organism-based; settings: in vivo
Procedure, shortened: (§8)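 Rat PK with IV and PO dosing, n=3. The usual doses were 0.5 mg/kg IV and 2.5 mg/kg PO in 20% HP-β-CD. One compound was instead given at 0.1 mg/kg IV and 0.5 mg/kg PO.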

[25] = Volume of distribution at steady state in Sprague-Dawley rat at 0.5 mg/kg, iv or 2.5 mg/kg, po using 20% HP-beta-CD formulation by LC-MS/MS analysis; type: ADME, organism-based; settings: in vivo, read-out: Vdss
Procedure, shortened: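 Rat PK at 0.5 mg/kg i.v. and 2.5 mg/kg p.o., vehicle 20% HP-β-CD. n=3, values given as mean ± SD.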

[26] = Half life in Sprague-Dawley rat at 0.5 mg/kg, iv or 2.5 mg/kg, po using 20% HP-beta-CD formulation by LC-MS/MS analysis; type: ADME, organism-based; settings: in vivo; procedure, shortened: as §6
[27] = Cmax in Sprague-Dawley rat at 0.5 mg/kg, iv or 2.5 mg/kg, po using 20% HP-beta-CD formulation by LC-MS/MS analysis; type: ADME, organism-based; parameters: dose 2.5 mg/kg; settings: in vivo; procedure, shortened: as §8
[28] = Oral bioavailability in Sprague-Dawley rat at 2.5 mg/kg using 20% HP-beta-CD formulation by LC-MS/MS analysis; type: ADME, organism-based; settings: in vivo; procedure, shortened: as §6
[29] = Negative allosteric modulation of human GluN1a/GluN2A receptor expressed in CHO cells assessed as inhibition of glutamate and glycine-induced calcium flux preincubated for 5 mins followed by glutamate and glycine addition and measured after 5 mins by calcium 5 dye based FLIPR assay; type: cell-based; procedure, shortened: as §1
[30] = Negative allosteric modulation of human GluN1a/GluN2C receptor expressed in CHO cells assessed as inhibition of glutamate and glycine-induced calcium flux preincubated for 5 mins followed by glutamate and glycine addition and measured after 5 mins by calcium 5 dye based FLIPR assay; type: cell-based; procedure, shortened: as §1
[31] = Negative allosteric modulation of human GluN1a/GluN2D receptor expressed in CHO cells assessed as inhibition of glutamate and glycine-induced calcium flux preincubated for 5 mins followed by glutamate and glycine addition and measured after 5 mins by calcium 5 dye based FLIPR assay; type: cell-based; procedure, shortened: as §1

Voltage-gated inwardly rectifying potassium channel KCNH2, sequence (Q12809 whole entry): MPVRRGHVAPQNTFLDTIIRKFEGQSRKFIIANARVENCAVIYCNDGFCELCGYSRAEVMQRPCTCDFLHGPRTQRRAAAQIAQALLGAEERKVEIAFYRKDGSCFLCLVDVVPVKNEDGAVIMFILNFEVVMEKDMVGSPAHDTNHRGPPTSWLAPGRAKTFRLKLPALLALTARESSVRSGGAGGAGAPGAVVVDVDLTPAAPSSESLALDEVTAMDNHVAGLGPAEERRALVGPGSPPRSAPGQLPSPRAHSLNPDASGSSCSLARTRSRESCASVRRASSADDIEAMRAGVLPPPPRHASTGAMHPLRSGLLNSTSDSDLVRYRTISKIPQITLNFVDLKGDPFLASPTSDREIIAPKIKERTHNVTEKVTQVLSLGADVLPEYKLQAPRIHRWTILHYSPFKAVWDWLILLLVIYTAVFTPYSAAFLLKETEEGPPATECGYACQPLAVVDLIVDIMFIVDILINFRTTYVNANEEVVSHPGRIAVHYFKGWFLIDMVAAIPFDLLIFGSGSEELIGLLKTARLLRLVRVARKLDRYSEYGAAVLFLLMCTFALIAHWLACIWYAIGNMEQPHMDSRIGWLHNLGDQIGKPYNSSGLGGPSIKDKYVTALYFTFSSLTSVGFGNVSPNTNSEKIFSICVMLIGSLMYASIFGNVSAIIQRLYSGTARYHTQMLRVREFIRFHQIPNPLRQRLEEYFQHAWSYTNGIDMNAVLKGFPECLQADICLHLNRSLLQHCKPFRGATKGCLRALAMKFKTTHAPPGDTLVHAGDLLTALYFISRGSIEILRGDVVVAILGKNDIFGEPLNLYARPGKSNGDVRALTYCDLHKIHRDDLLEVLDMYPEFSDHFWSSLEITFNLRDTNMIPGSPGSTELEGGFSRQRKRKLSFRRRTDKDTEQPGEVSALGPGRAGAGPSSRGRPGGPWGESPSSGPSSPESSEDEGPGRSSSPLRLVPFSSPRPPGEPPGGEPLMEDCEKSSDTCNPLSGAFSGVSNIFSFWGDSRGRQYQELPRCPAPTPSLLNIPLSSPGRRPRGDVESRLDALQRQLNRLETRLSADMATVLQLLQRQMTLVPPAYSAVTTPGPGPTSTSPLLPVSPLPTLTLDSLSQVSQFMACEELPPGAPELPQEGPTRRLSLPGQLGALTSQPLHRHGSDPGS

SMILES | IC50 [1] [nM] | solubility at 72 h [2] [µM] | solubility at 72 h [3] [µM] | efflux ratio at 1 h, 5 µM [4] | Ki [6] [nM] | hepatic extraction ratio at 1 µM [7] | hepatic extraction ratio at 1 µM [8] | IC50 [5] [nM] | further results
Cc1csc(-c2cnc3c(c2)n(CC(=O)N(C)C)c(=O)n3C)c1 | 216 | 31 (≈ 10.2 µg/mL) | 25 (≈ 8.26 µg/mL) | 3.5 | 270 | 0.59 | 0.82 | > 10000 | 
Cn1c(=O)n(CC(=O)N2CCC2)c2cc(-c3cccc(C(F)(F)F)c3)cnc21 | 97 | 19 (≈ 7.42 µg/mL) | 23 (≈ 8.98 µg/mL) | 9 | 19 | < 0.3 | < 0.2 | > 10000 | fraction unbound at 6 h, 1 µM [23]: 0.052
Cn1c(=O)n(CC(=O)N2CCC2)c2cc(-c3ccc(C4CC4)s3)cnc21 | 81 |  |  |  | 63 |  |  | > 10000 | 
O=C(Cn1c(=O)[nH]c2ncc(-c3cccc(C(F)(F)F)c3)cc21)NC1CC1 |  | < 4 | < 4 |  |  |  |  | > 10000 | IC50 [29]: > 10000 nM; IC50 [30]: > 10000 nM; IC50 [31]: > 10000 nM; fraction unbound at 6 h, 1 µM [23]: 0.004
Cn1c(=O)n(CC(=O)N2CC(F)C2)c2cc(-c3cccc(C(F)(F)F)c3)cnc21 | 118 | 17 (≈ 6.94 µg/mL) | 16 (≈ 6.53 µg/mL) | 7 | 25 | < 0.3 | < 0.2 | > 10000 | 

The remaining compounds from weak to strong by IC50 [1], led by results:

IC50 [1] [nM] | solubility at 72 h [2] [µM] | solubility at 72 h [3] [µM] | efflux ratio at 1 h, 5 µM [4] | Ki [6] [nM] | hepatic extraction ratio at 1 µM [7] | hepatic extraction ratio at 1 µM [8] | SMILES | IC50 [5] [nM] | further results
79 |  |  | 9.1 | 59 | < 0.3 | 0.52 | Cn1c(=O)n(CC(=O)N2CCC2)c2cc(-c3cc(C(F)F)cs3)cnc21 | > 10000 | Stabilty [21]: Unstable; Stabilty [22]: Unstable
71 | < 4 | < 4 | 3.7 | 21 | < 0.3 | 0.17 | Cn1c(=O)n(CC(=O)N2CC(F)C2)c2cc(-c3ccc(C(F)(F)F)s3)cnc21 | > 10000 | clearance [9]: 20 mL/min/kg; Vd [10]: 0.9 L/kg; half-life [11]: 54 min; Cmax [12]: 1000 ng/mL; AUC(0-inf) [13]: 3610 ng·h/mL; Tmax [14]: 60 min; bioavailability [15]: 109%; Occ [16]: 74%; Occ [17]: 71%; Occ [18]: 24%; Cmax [19]: 728 ng/g; Tmax [20]: 120 min
47 | 6 (≈ 2.27 µg/mL) | 6 (≈ 2.27 µg/mL) | 7 | 19 | 0.38 | 0.31 | CN(C)C(=O)Cn1c(=O)n(C)c2ncc(-c3cccc(C(F)(F)F)c3)cc21 | > 10000 | 
25 | 39 (≈ 13.4 µg/mL) | 48 (≈ 16.4 µg/mL) | 3.2 | 44 | 0.56 | 0.78 | Cc1ccc(-c2cnc3c(c2)n(CC(=O)N2CCC2)c(=O)n3C)s1 | > 10000 | clearance [24]: 114 mL/min/kg; Vd [25]: 1.1 L/kg; half-life [26]: 12 min; Cmax [27]: 6 ng/mL; bioavailability [28]: 1%
6 |  |  | 5.8 | 19 | 0.46 | 0.58 | Cn1c(=O)n(CC(=O)N2CCC2)c2cc(-c3ccc(C(F)F)s3)cnc21 | > 10000 | Stabilty [21]: Unstable; Stabilty [22]: Unstable
